≈ marks a conversion by molar mass, not a printed value. Read-outs that look alike come from different tables or passages of the source.
How the values were obtained:
C. albicans KA205 [1] = experiment: Agar well-diffusion, inhibition zone; format: cell-based, Candida albicans; settings: Candida albicans, KA205, read-out: Average diameter of inhibition zone (ZI)
Outline: (§1)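 Clinical MDR isolates from complicated UTI patients. Suspensions were made in Tryptic Soya and Sabouraud broths from subcultures on Tryptic Soya and Sabouraud agar plates. Agar well diffusion followed CLSI guidelines, with test compounds applied at 10 μM in DMSO. Fosfomycin and fluconazole were positive controls and DMSO the negative control. Zone diameters were read in mm, in triplicate.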

E. coli KA780 [2] = experiment: Broth microdilution MIC and MBC; format: cell-based; settings: Escherichia coli; for MIC: KA780, 24 h; for MBC: KA780, read-out: MBC/MIC
E. faecalis KA247 [3] = experiment: Agar well-diffusion, inhibition zone; format: cell-based, Enterococcus faecalis; settings: Enterococcus faecalis, KA247, read-out: Average diameter of inhibition zone (ZI)
Outline: as §1

P. mirabilis KA320 [4] = experiment: Agar well-diffusion, inhibition zone; format: cell-based, Proteus mirabilis; settings: Proteus mirabilis, KA320, read-out: Average diameter of inhibition zone (ZI)
Outline: as §1

C. albicans KA205 [5] = experiment: Broth microdilution MIC and MFC; format: cell-based; settings: Candida albicans; for MIC: KA205, 24 h; for MFC: KA205, read-out: MFC/MIC
C. tropicalis KA205 [6] = experiment: Broth microdilution MIC and MFC; format: cell-based; settings: Candida tropicalis; for MIC: KA205, 24 h; for MFC: KA205, read-out: MFC/MIC
P. mirabilis KA320 [7] = experiment: Broth microdilution MIC and MBC; format: cell-based; settings: Proteus mirabilis; for MIC: KA320, 24 h; for MBC: KA320, read-out: MBC/MIC
E. coli KA780 [8] = experiment: Agar well-diffusion, inhibition zone; format: cell-based, Escherichia coli; settings: for zone of inhibition at 10 µM: Escherichia coli, KA780, read-out: Average diameter of inhibition zone (ZI)
Outline: as §1

E. faecalis KA247 [9] = experiment: Broth microdilution MIC and MBC; format: cell-based; settings: Enterococcus faecalis, KA247, 24 h
S. aureus KA112 [10] = experiment: Broth microdilution MIC and MBC; format: cell-based; settings: Staphylococcus aureus; for MIC: KA112, 24 h; for MBC: KA112, read-out: MBC/MIC
C. tropicalis KA205 [11] = experiment: Agar well-diffusion, inhibition zone; format: cell-based, Candida tropicalis; settings: Candida tropicalis, KA205, read-out: Average diameter of inhibition zone (ZI)
Outline: as §1

S. aureus KA112 [12] = experiment: Agar well-diffusion, inhibition zone; format: cell-based, Staphylococcus aureus; settings: Staphylococcus aureus, KA112, read-out: Average diameter of inhibition zone (ZI)
Outline: as §1

E. coli MurA enzyme = E. coli MurA enzyme (Escherichia coli, UniProt P0A749); experiment: MurA enzyme inhibition assay; format: biochemical; settings: for remaining activity at 100 µM: read-out: RA (residual activity), at 100 μM
[13] = test system: MDR bacterial and fungal isolates; experiment: Broth microdilution MIC/MBC/MFC, whole panel; format: cell-based; settings: bactericidal/fungicidal if MBC or MFC not greater than four times the MIC

Sequence of E. coli MurA enzyme (P0A749 whole entry): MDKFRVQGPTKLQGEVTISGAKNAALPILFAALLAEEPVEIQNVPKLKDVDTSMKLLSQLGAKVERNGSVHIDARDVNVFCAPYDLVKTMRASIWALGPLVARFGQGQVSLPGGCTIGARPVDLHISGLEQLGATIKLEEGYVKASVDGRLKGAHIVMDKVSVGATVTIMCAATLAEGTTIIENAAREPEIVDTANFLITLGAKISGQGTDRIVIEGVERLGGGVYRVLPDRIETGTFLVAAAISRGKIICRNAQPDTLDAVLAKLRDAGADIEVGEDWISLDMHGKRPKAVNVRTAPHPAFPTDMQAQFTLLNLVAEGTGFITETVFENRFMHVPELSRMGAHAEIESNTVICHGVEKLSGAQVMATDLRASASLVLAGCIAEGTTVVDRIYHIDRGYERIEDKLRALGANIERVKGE

Row | Structure (SMILES) | zone of inhibition at 10 µM (C. albicans KA205 [1]) [mm] | MIC (E. coli KA780 [2]) [µg/mL] | MBC (E. coli KA780 [2]) [µg/mL] | zone of inhibition at 10 µM (E. faecalis KA247 [3]) [mm] | zone of inhibition at 10 µM (P. mirabilis KA320 [4]) [mm] | MIC (C. albicans KA205 [5]) [µg/mL] | MFC (C. albicans KA205 [5]) [µg/mL] | MIC (C. tropicalis KA205 [6]) [µg/mL] | MFC (C. tropicalis KA205 [6]) [µg/mL] | MIC (P. mirabilis KA320 [7]) [µg/mL] | MBC (P. mirabilis KA320 [7]) [µg/mL] | zone of inhibition at 10 µM (E. coli KA780 [8]) [mm] | MIC (E. faecalis KA247 [9]) [µg/mL] | MIC (S. aureus KA112 [10]) [µg/mL] | MBC (S. aureus KA112 [10]) [µg/mL] | zone of inhibition at 10 µM (C. tropicalis KA205 [11]) [mm] | zone of inhibition at 10 µM (S. aureus KA112 [12]) [mm] | also measured
1 | Nc1nc2c(-c3ccc([N+](=O)[O-])cc3)nn(-c3ccccc3)c2s1 [Compound 2, 3-(4-nitrophenyl)-1-phenyl-1H-pyrazolo[4,3-d]thiazol-5-amine] | 17 ± 0.16 | 4 (≈ 11.9 µM) | 0.5 (≈ 1.48 µM) | 17 | 16 ± 0.79 | 1 (≈ 2.96 µM) | 0.5 (≈ 1.48 µM) | 1 (≈ 2.96 µM) | 2 (≈ 5.93 µM) | 8 (≈ 23.7 µM) | 1 (≈ 2.96 µM) | 17 ± 0.62 | 8 (≈ 23.7 µM) | 8 (≈ 23.7 µM) | 0.5 (≈ 1.48 µM) | 16 ± 0.63 | 17 ± 0.39 | –
2 | C[C@@H]1O[C@@H]1P(=O)(O)O [FO, fosfomycin, reference compound] | – | 256 (≈ 1850 µM) | 1 (≈ 7.24 µM) | 17 ± 0.34 | 19 ± 0.13 | – | – | – | – | 16 (≈ 116 µM) | 1 (≈ 7.24 µM) | 11 | 8 (≈ 57.9 µM) | 8 (≈ 57.9 µM) | 0.4 (≈ 2.9 µM) | – | 18 ± 0.32 | IC50 (E. coli MurA enzyme; IC50, preincubation 0 min): 52 ± 0.33 µM; IC50 (E. coli MurA enzyme; IC50, preincubation 10 min): 12.7 µM; RA (residual activity) (E. coli MurA enzyme; at 100 μM, preincubation 0 min): 52 ± 0.55%; remaining activity at 100 µM (E. coli MurA enzyme; preincubation 0 min): < 60%; remaining activity at 100 µM (E. coli MurA enzyme; preincubation 10 min): 10 ± 0.92%; Average diameter of inhibition zone (ZI) (E. coli KA780 [8]; 10 μM (DMSO), mean of three ± SEM): 11 ± 0.23 mm; bactericidal/fungicidal effect [13]: bactericidal and fungicidal activities
3 | O=[N+]([O-])c1ccc(-c2nn(-c3ccccc3)c3sc(NC(c4cccs4)P(=O)(Oc4ccccc4)Oc4ccccc4)nc23)cc1 (stereo not shown) [Compound 6a, Diphenyl(((3-(4-nitrophenyl)-1-phenyl-1H-pyrazolo[4,3-d]thiazol-5-yl)amino)(thiophen-2-yl)methyl)phosphonate] | 20 ± 0.89 | 1 (≈ 1.5 µM) | 0.5 (≈ 0.751 µM) | 18 ± 0.74 | 18 ± 0.5 | 0.5 (≈ 0.751 µM) | 0.5 (≈ 0.751 µM) | 0.5 (≈ 0.751 µM) | 1 (≈ 1.5 µM) | 2 (≈ 3 µM) | 1 (≈ 1.5 µM) | 19 ± 0.66 | 2 (≈ 3 µM) | 1 (≈ 1.5 µM) | 1 (≈ 1.5 µM) | 20 ± 0.2 | 19 | –

Source: article PMC10685179 (RSC Advances, 2023)
